From ChEMBL document CHEMBL1137240, “Conjugation of adenosine and hexa-(D-arginine) leads to a nanomolar bisubstrate-analog inhibitor of basophilic protein kinases” (J Med Chem, 2006)

What was measured:
[1] = target: Casein kinase II (Homo sapiens) (UniProt P67870+P68400+P19784); test: Percent residual activity, relative to control, of CK2 at 1 uM concentration of inhibitor in presence of 5 uM ATP; type: protein-complex assay
Method in brief: (§1)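 It is expressed as percent of activity in control incubations without inhibitor, as the mean of duplicate determinations. The protocol follows earlier published panel methods.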

[2] = target: Ribosomal protein S6 kinase (P70S6K) (Homo sapiens) (UniProt Q9UBS0+P23443); test: Percent residual activity, relative to control, of P70S6K at 1 uM concentration of inhibitor in presence of 20 uM ATP; type: protein-complex assay; method in brief: as §1
[3] = target: cAMP-dependent protein kinase catalytic subunit alpha (Homo sapiens, UniProt P17612); test: Inhibitory potency towards human cAPK C alpha in the presence of 100 uM ATP and 30 uM TAMRA-kemptide
Method in brief: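 cAPK catalytic subunit (about 1 nM) incubated at 30 °C with inhibitor at various concentrations in 50 mM Hepes pH 7.5, 10 mM Mg acetate, 0.2 mg/mL BSA, 30 µM TAMRA-kemptide; reaction started with 100 µM ATP. Stopped at fixed times by 20-fold dilution in 75 mM phosphoric acid, then normal-phase TLC with fluorescence imaging (532 nm excitation). IC50 determined.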

[4] = target: Eukaryotic elongation factor 2 kinase (Homo sapiens) (UniProt O00418); test: Percent residual activity, relative to control, of EF2K at 1 uM concentration of inhibitor in presence of 5 uM ATP; method in brief: as §1
[5] = species on record: Homo sapiens; test: Percent residual activity, relative to control, of MAPKAP-K1b/Rsk2 at 1 uM concentration of inhibitor in presence of 50 uM ATP; method in brief: as §1
[6] = target: RAC-beta serine/threonine-protein kinase (Homo sapiens) (UniProt P31751); test: Percent residual activity, relative to control, of PKB beta at 1uM concentration of inhibitor in presence of 50uM ATP; method in brief: as §1
[7] = target: SRSF protein kinase 1 (Homo sapiens) (UniProt Q96SB4); test: Percent residual activity, relative to control, of SRPK1 at 1 uM concentration of inhibitor in presence of 50 uM ATP; method in brief: as §1
[8] = target: Glycogen synthase kinase-3 beta (Homo sapiens) (UniProt P49841); test: Percent residual activity, relative to control, of GSK3 beta at 1uM concentration of inhibitor in presence of 5uM ATP; method in brief: as §1
[9] = target: Serine/threonine-protein kinase PLK1 (Homo sapiens) (UniProt P53350); test: Percent residual activity, relative to control, of PLK1 at 1 uM concentration of inhibitor in presence of 5 uM ATP; method in brief: as §1
[10] = target: Mitogen-activated protein kinase 10 (Homo sapiens) (UniProt P53779); test: Percent residual activity, relative to control, of JNK3 at 1uM concentration of inhibitor in presence of 50uM ATP; method in brief: as §1
[11] = target: Mitogen-activated protein kinase 13 (Homo sapiens) (UniProt O15264); test: Percent residual activity, relative to control, of SAPK4/p38 delta at 1 uM concentration of inhibitor in presence of 5 uM ATP; method in brief: as §1
[12] = target: MAP kinase-interacting serine/threonine-protein kinase 2 (Homo sapiens) (UniProt Q9HBH9); test: Percent residual activity, relative to control, of MNK2 at 1 uM concentration of inhibitor in presence of 50 uM ATP; method in brief: as §1
[13] = target: AMP-activated protein kinase, AMPK (Homo sapiens) (UniProt P54646+O43741+P54619+Q9UGJ0+Q9Y478+Q13131+Q9UGI9); test: Percent residual activity, relative to control, of AMPK at 1 uM concentration of inhibitor in presence of 50 uM ATP; type: protein-complex assay; method in brief: as §1
[14] = species on record: Homo sapiens; test: Percent residual activity, relative to control, of CAMK-1 at 1 uM concentration of inhibitor in presence of 50 uM ATP; method in brief: as §1
[15] = target: Serine/threonine-protein kinase D1 (Homo sapiens) (UniProt Q15139); test: Percent residual activity, relative to control, of PKD1 at 1 uM concentration of inhibitor in presence of 50 uM ATP; method in brief: as §1
[16] = target: MAP kinase-activated protein kinase 5 (Homo sapiens) (UniProt Q8IW41); test: Percent residual activity, relative to control, of PRAK at 1uM concentration of inhibitor in presence of 20uM ATP; method in brief: as §1
[17] = target: Protein kinase C alpha type (Homo sapiens) (UniProt P17252); test: Percent residual activity, relative to control, of PKC alpha at 1uM concentration of inhibitor in presence of 20uM ATP; method in brief: as §1
[18] = target: Serine/threonine-protein kinase Sgk1 (Homo sapiens) (UniProt O00141); test: Percent residual activity, relative to control, of SGK at 1 uM concentration of inhibitor in presence of 20 uM ATP; method in brief: as §1
[19] = target: 3-phosphoinositide-dependent protein kinase 1 (Homo sapiens) (UniProt O15530); test: Percent residual activity, relative to control, of PDK1 at 1 uM concentration of inhibitor in presence of 20 uM ATP; method in brief: as §1
[20] = target: Myosin light chain kinase, smooth muscle (Homo sapiens) (UniProt Q15746); test: Percent residual activity, relative to control, of smMLCK at 1uM concentration of inhibitor in presence of 50uM ATP
Method in brief: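 Methods followed an earlier description. Activity is given as percent residual activity relative to control incubations with the inhibitor omitted. Values are means of duplicate determinations.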

[21] = target: Dual specificity mitogen-activated protein kinase kinase 1 (Homo sapiens) (UniProt Q02750); test: Percent residual activity, relative to control, of MKK1 at 1 uM concentration of inhibitor in presence of 5 uM ATP; method in brief: as §1
[22] = target: Serine/threonine-protein kinase Nek7 (Homo sapiens) (UniProt Q8TDX7); test: Percent residual activity, relative to control, of NEK7 at 1 uM concentration of inhibitor in presence of 20 uM ATP; method in brief: as §1
[23] = target: MAP kinase-activated protein kinase 3 (Homo sapiens) (UniProt Q16644); test: Percent residual activity, relative to control, of MAPKAP-K3 at 1 uM concentration of inhibitor in presence of 20 uM ATP; method in brief: as §1
[24] = target: Inhibitor of nuclear factor kappa-B kinase subunit beta (Homo sapiens) (UniProt O14920); test: Percent residual activity, relative to control, of IKK beta at 1 uM concentration of inhibitor in presence of 5 uM ATP
Method in brief: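 Kinase panel assay run at an ATP concentration close to the kinase's Km. Inhibitor tested at 1 µM. Activity expressed as percent residual relative to control incubations without inhibitor, as the mean of duplicate determinations.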

[25] = target: Serine/threonine-protein kinase Chk1 (Homo sapiens) (UniProt O14757); test: Percent residual activity, relative to control, of CHK1 at 1 uM concentration of inhibitor in presence of 20 uM ATP; method in brief: as §1
Serine/threonine-protein kinase Chk1 (Homo sapiens), sequence (O14757 whole entry): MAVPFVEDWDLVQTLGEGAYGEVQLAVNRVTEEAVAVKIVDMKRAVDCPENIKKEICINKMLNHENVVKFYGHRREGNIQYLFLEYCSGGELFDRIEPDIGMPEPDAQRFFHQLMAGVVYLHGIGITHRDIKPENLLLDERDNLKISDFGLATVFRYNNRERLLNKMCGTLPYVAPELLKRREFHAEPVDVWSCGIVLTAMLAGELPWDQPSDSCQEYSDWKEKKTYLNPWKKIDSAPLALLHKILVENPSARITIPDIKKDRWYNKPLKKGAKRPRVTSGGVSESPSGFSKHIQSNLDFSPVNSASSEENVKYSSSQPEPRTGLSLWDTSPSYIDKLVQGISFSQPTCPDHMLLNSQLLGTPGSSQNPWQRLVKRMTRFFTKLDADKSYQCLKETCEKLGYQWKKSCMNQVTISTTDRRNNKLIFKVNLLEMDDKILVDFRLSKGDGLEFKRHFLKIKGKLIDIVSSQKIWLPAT

3-phosphoinositide-dependent protein kinase 1 (Homo sapiens), sequence (O15530 whole entry): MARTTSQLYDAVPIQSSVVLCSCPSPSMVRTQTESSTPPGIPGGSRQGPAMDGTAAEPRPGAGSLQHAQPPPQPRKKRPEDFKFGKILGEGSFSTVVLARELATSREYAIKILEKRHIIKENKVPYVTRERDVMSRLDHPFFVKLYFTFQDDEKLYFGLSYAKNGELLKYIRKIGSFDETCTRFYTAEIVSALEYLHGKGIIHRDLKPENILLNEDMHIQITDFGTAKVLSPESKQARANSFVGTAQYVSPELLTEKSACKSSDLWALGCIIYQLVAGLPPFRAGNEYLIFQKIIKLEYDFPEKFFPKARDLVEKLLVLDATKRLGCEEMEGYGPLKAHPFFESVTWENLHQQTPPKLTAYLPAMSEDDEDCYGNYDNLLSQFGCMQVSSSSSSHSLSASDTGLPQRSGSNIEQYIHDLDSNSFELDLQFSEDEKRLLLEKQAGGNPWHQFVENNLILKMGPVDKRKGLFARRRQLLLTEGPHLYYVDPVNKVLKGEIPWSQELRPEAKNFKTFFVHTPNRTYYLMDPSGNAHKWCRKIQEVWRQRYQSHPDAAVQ
Mitogen-activated protein kinase 10 (Homo sapiens), sequence (P53779 whole entry): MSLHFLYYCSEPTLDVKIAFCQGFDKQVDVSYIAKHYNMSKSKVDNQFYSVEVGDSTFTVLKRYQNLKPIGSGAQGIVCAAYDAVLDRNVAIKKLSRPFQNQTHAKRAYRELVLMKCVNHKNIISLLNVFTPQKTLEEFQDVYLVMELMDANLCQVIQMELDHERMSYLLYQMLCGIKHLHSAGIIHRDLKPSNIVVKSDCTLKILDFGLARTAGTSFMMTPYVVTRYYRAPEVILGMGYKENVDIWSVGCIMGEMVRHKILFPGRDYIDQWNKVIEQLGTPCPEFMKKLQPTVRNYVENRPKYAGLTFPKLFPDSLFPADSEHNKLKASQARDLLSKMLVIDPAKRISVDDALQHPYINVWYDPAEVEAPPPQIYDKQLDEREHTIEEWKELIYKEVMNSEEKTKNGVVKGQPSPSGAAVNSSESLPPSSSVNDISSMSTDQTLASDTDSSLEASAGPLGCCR
SRSF protein kinase 1 (Homo sapiens), sequence (Q96SB4 whole entry): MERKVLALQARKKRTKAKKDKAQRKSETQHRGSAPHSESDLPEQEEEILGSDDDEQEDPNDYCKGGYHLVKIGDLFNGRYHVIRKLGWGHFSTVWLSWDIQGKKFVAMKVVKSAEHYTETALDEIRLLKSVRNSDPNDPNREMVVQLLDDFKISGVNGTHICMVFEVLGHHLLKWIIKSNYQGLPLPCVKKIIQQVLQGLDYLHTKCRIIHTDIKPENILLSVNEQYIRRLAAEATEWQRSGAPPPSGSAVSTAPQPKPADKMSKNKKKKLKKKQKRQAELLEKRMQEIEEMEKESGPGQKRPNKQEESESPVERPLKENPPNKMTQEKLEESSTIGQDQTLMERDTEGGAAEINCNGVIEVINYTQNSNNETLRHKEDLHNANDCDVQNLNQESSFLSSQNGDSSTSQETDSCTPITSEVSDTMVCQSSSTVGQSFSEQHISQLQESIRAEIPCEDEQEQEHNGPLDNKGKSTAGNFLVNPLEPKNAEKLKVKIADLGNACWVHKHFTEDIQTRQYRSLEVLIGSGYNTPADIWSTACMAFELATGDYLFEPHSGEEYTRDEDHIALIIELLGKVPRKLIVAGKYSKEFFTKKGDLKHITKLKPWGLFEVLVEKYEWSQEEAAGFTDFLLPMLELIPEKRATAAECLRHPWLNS
MAP kinase-interacting serine/threonine-protein kinase 2 (Homo sapiens), sequence (Q9HBH9 whole entry, looked up): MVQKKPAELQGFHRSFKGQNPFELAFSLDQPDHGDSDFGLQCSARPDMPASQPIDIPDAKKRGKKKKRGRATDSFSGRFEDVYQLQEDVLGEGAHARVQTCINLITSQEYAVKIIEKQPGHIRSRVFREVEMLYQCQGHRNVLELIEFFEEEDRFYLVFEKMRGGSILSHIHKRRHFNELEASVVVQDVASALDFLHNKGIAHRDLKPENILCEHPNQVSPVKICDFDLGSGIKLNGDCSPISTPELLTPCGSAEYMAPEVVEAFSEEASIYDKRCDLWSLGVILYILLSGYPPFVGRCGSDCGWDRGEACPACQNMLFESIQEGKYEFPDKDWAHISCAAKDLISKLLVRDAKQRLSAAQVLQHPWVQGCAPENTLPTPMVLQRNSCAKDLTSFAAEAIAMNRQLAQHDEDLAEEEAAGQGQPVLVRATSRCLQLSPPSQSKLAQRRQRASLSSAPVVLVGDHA
Eukaryotic elongation factor 2 kinase (Homo sapiens), sequence (O00418 whole entry): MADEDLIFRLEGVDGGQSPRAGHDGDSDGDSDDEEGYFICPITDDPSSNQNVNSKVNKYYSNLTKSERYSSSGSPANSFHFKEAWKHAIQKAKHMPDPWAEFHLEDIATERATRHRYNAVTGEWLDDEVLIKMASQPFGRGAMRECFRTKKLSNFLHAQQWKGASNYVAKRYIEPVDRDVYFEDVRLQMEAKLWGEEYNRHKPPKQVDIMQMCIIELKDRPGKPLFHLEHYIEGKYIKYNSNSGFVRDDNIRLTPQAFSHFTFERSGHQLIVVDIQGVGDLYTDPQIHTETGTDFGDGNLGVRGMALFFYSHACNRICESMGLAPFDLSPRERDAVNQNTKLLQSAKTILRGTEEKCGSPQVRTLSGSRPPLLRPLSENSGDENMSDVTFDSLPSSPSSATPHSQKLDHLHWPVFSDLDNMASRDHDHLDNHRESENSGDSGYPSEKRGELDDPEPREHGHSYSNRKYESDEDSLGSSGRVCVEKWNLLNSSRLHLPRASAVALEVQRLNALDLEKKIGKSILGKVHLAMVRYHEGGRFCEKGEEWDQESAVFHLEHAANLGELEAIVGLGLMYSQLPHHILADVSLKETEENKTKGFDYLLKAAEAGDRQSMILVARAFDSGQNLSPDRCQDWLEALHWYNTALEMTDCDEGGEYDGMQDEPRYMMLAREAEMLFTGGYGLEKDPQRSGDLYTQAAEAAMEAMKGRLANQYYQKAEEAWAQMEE
Inhibitor of nuclear factor kappa-B kinase subunit beta (Homo sapiens), sequence (O14920 whole entry): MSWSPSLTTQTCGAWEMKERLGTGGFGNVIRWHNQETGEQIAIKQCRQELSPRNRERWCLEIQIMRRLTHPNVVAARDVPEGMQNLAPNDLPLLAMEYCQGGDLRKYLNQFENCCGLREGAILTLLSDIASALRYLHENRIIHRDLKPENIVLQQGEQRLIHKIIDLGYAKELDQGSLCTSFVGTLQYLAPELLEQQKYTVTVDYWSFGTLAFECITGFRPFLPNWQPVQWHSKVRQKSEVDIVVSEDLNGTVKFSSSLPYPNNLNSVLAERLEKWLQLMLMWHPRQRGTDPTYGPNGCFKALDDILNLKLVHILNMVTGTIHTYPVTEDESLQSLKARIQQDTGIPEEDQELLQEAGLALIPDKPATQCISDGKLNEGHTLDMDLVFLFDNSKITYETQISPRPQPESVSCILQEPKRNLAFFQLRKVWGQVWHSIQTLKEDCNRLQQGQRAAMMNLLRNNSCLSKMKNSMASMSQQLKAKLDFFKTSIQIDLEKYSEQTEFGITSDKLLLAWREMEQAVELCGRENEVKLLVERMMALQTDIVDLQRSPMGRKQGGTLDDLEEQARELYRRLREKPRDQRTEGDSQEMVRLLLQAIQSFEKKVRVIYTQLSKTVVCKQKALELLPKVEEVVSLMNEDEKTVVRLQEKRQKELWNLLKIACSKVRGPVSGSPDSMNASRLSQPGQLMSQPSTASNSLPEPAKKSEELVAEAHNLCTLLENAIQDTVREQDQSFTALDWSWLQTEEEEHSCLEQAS
Glycogen synthase kinase-3 beta (Homo sapiens), sequence (P49841 whole entry, looked up): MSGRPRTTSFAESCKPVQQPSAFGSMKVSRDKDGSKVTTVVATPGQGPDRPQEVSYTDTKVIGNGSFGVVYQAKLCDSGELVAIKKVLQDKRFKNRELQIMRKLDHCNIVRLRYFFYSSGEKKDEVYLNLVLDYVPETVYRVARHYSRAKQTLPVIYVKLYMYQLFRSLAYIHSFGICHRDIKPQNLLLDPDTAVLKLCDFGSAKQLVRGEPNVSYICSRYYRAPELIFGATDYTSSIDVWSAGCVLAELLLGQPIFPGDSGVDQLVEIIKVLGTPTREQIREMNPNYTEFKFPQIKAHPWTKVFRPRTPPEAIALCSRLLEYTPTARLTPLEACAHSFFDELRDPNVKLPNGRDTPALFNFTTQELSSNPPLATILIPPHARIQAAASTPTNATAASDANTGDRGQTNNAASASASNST
Mitogen-activated protein kinase 13 (Homo sapiens), sequence (O15264 whole entry): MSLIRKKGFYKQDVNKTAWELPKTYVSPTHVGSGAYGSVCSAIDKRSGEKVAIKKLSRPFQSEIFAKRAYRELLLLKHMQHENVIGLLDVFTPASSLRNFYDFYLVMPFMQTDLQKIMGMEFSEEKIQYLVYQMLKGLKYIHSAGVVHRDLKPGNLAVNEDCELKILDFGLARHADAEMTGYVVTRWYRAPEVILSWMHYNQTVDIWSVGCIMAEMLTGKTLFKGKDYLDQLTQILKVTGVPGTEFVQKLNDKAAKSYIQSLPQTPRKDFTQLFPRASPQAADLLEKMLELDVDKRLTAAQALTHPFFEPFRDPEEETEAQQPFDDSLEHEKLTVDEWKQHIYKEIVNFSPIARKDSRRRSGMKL

Structure (SMILES): N=C(N)NCCC[C@@H](NC(=O)[C@@H](CCCNC(=N)N)NC(=O)[C@@H](CCCNC(=N)N)NC(=O)[C@@H](CCCNC(=N)N)NC(=O)[C@@H](CCCNC(=N)N)NC(=O)[C@@H](CCCNC(=N)N)NC(=O)CCCCCNC(=O)[C@H]1O[C@@H](n2cnc3c(N)ncnc32)[C@H](O)[C@@H]1O)C(N)=O
- Activity [1]: 104%
- Activity [2]: 7%
- IC50 [3]: 109 nM
- Activity [4]: 92%
- Activity [5]: 12%
- Activity [6]: 3%
- Activity [7]: 100%
- Activity [8]: 56%
- Activity [9]: 81%
- Activity [10]: 91%
- Activity [11]: 107%
- Activity [12]: 99%
- Activity [13]: 48%
- Activity [14]: 15%
- Activity [15]: 54%
- Activity [16]: 89%
- Activity [17]: 31%
- Activity [18]: 16%
- Activity [19]: 62%
- Activity [20]: 72%
- Activity [21]: 77%
- Activity [22]: 58%
- Activity [23]: 67%
- Activity [24]: 94%
- Activity [25]: 16%
